Laboratory results: ChEMBL document CHEMBL4513216, “Probing the Open Global Health Chemical Diversity Library for Multistage-Active Starting Points for Next-Generation Antimalarials” (ACS Infect Dis, 2020)

assay: Toxicity liver stage against HepG2, at 10uM; type: cell-based; design: test concentration 10 uM, cell line HepG2-A16-CD81EGFP; settings: human, HepG2-A16-CD81EGFP cells; read-out: INHIBITION
Procedure, shortened: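 Uninfected HepG2-A16-CD81EGFP cells, 3 × 10^3 per well, 1536-well, plated on prespotted compound at 10 μM final, parasite-free screening media added to match infected plates; puromycin 10 μM positive, DMSO 0.5% negative; run in parallel with 48 h PbLuc assay at 37 °C, 5% CO2; viability by CellTiter-Glo luminescence, normalized to controls.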

Compound | cytotoxicity at 10 µM [%]
COc1ccc2c(c1)CN(CC1CC1)C(=O)CCN2CC(C)(C)O | -13.9
O=c1c(NCCc2ccc(O)cc2)c(NCc2ccccn2)c1=O | -2.72
O=C(c1ccoc1)N1CCC2(CC1)COC(COCc1ccccn1)C2 (stereo not drawn) | -138
Cc1cccc(C(=O)N2CCC3(CC2)CC(c2ccccc2)C(=O)N3)c1 (stereo not drawn) | 17.8
Cc1nc(CO[C@@H]2CN(Cc3ccc(F)cc3)[C@@H]3COC[C@@H]32)cs1 | 5.42
COC[C@@]12CCO[C@@H]1CCN(C(=O)CCc1ccccc1Cl)C2 | 7.69
CS(=O)(=O)NC[C@]12COC[C@H]1CN(C(=O)c1cnccn1)C2 | 6.3
CN(Cc1cn2c(n1)CN(C(=O)c1cccn1C)CC2)Cc1ccco1 | 2.75
CNC(=O)C1Cn2ccnc2C2(CCN(Cc3csc(C)n3)CC2)O1 (stereo not drawn) | -151
CC(C)=CCC/C(C)=C/CC(C)(C)CNCc1ccco1 | -23.7
COc1ccc2c(c1)C1(CCN(Cc3ccoc3)CC1)N(C)CC2 | -8.04
Cc1n[nH]c(C)c1S(=O)(=O)N(C)Cc1nn(C)c(Cl)c1Cl | 0.303
Cc1cccc2c1cnn2CCC(=O)NCc1csc(C2CC2)n1 | 4.22
O=C(c1ccnc(C2CCNCC2)c1)N1CCCC(CO)C1 (stereo not drawn) | 3.9
Cc1nccn1[C@@H]1CC[C@@H](NC(=O)Cn2c(C)nc3ccccc32)[C@H]1O | 2.41
Cc1nc(CC(=O)N2CCC(c3ccn4nccc4n3)CC2)cs1 | -0.956
COc1cc(CN2CCCC[C@]3(C)NC(=O)CC[C@H]23)ccc1F | -2.32
Cn1cnc(S(=O)(=O)N2CCCC2c2ccnc3nccn23)c1 (stereo not drawn) | 6.28
CC(C(=O)NC1CC1)n1nc(-c2cccs2)cc(N)c1=O (stereo not drawn) | 10.9
O=C1NC2(CCN(C(=O)CN3CCOCC3)CC2)Nc2ccc(Cl)cc21 | 0.961
CC(=O)N1CCC(C)(c2nc(C)no2)CC1 | -1.55

Compound | cytotoxicity at 10 µM [%]
CC(C)N1CCC(c2nccnc2Nc2cnccn2)CC1 | 1.44
CCc1nnc(Nc2cc(C)nc(C3CCN(c4ccncn4)C3)n2)s1 (stereo not drawn) | 4.38
COCC1CCN(c2cc(C3CN(C)CCO3)nc(C)n2)CC1 (stereo not drawn) | 4.71
CCOc1cc(CNC(=O)NC2CC=CC2)ccc1OC(F)F | -42.4
CCN(CC)CCn1cc(NC(=O)Nc2ccccc2OC)cn1 | 12.7
CC(CNS(C)(=O)=O)Oc1cccc(Cl)c1 (stereo not drawn) | 4.6
O=C(NC1CCCN(Cc2c(F)cccc2F)C1)c1cnccn1 (stereo not drawn) | -1.62
CCC(NC(=O)CN(C)Cc1ccc(C)o1)c1ccc(C)cc1 (stereo not drawn) | 3.97
COC(=O)C(C)Sc1nnnn1C1CCOCC1 (stereo not drawn) | -10.5
COc1ccc(C(=O)NC2CC2)c(OC)c1 | -3.51
CNC(=O)C1Cc2ccccc2CN1CCC#N (stereo not drawn) | 6.35
CC(c1ccc(Cl)cc1)N1CCN(CCS(N)(=O)=O)CC1 (stereo not drawn) | -1.37
CSCC(C)(O)CNC(=O)c1ccc(F)cc1Cl (stereo not drawn) | -2.79
Cc1cc(CN2CCc3cncnc3C2)no1 | 5.84
COc1c(C2CCCN2C(=O)c2ccoc2C)c(C)nn1C (stereo not drawn) | 0.243
CN1CCN(C(=O)c2cnsn2)c2ccc(F)cc21 | 3.47
CCC(=O)N(CCN(C)C)Cc1ccc(F)c(F)c1 | -4.38
O=C(Nc1cn[nH]c1)N(CCO)C1CCc2ccccc21 (stereo not drawn) | -8.74
O=C(CCS(=O)(=O)C1CCCC1)NCCc1ccc2c(c1)OCCO2 | -1.29
O=C(c1ccncc1)N1CCN(c2ccc(F)cc2Cl)CC1 | -140
COc1ccc(CSCC(O)CO)c(Cl)c1 (stereo not drawn) | -142

Compound | cytotoxicity at 10 µM [%]
Cc1ncsc1C(=O)N1CCN(Cc2ccccc2)CC1C (stereo not drawn) | -161
CN(CC(F)(F)F)C(=O)CN1CCC(c2cc3ccccc3[nH]2)CC1 | 4.93
CC(Cn1cncn1)NC(=O)NCc1csc(N(C)C)n1 (stereo not drawn) | 8.42
Fc1ccc(C(NCc2nnc(C3CC3)o2)C2CCC2)cc1 (stereo not drawn) | -48.1
Cc1ccc(N2CCCC(NC(=O)Nc3cnn(C)c3)C2=O)cc1 (stereo not drawn) | -44
O=C(NCCCN1CCN(c2ncccn2)CC1)NCC1CCOC1 (stereo not drawn) | -56.6
N#Cc1cc(F)c(NCCc2ccc(F)cc2)c(F)c1 | -60.3
CC(C)N(C)CC(=O)NC1CCc2nccn2C1 (stereo not drawn) | 17.8
Cc1ccc(S(=O)(=O)NC(=O)c2cccc3c2OCCO3)c(C)c1 | 3.25
CC(C)(O)CN1CCN(C(=O)c2cc3ccccc3c(=O)[nH]2)CC1 | 1.52
c1c(CN2CCOCC2)nc2n1CCN(CC1CC1)C2 | 2.73
COCCn1cc2c(n1)C(CNC(=O)c1cc(C)[nH]c1C)OCC2 (stereo not drawn) | 8.81
CCN(C(=O)c1nc2c(s1)CCCN2C)C(C)C | 4.37
Cc1cc(CN2CC[C@H]3C[C@H](C(=O)N(C)C)O[C@@H]3C2)no1 | -5.53
Cc1cc2nc(C(=O)NCc3cccnc3N(C)C)cc(C)n2n1 | -5.54
COc1ccc(CCC2CCCN(CC(=O)O)C2)cc1 (stereo not drawn) | 3.38
CC(C)Oc1cc(N2CCC3(CC2)[C@H](O)C[C@@H]3O)nc(N)n1 | -0.335
CCNc1ncc(CN2C[C@H](C3CC3)[C@@H](N)C2)cn1 | -40
Cc1cc(C(F)(F)F)cc(N2CCN(Cc3ccccc3)CC(O)C2)n1 (stereo not drawn) | 0.165
Cc1ccc(C)c(CN2CCCn3nc(CNS(C)(=O)=O)cc3C2)c1 | -4.64
CN(C)CCN1CC(C(=O)NCc2cn3cccnc3n2)CC1=O (stereo not drawn) | -4.29

Compound | cytotoxicity at 10 µM [%]
Cc1cc(C)n(-c2ccc(C(=O)NCC(CO)Cc3cccs3)cc2)n1 (stereo not drawn) | 6.64
O=C(CSCC1CC1)N1CCCN(Cc2ccc(F)cc2)CC1 | 3.54
CCCc1cc(NCc2cc(C)on2)n2nccc2n1 | -6.85
O=C(CC1COCCN1)NCCc1noc(-c2ccccc2)n1 (stereo not drawn) | 3.05
COc1ccccc1OC1CCN(C(=O)CCCN2CCOCC2)CC1 | -177
Cc1nc(N2CCN(S(C)(=O)=O)CC2)cc(-n2cnc(C)c2C)n1 | -5.83
COc1ccc(-n2ncc(C(C)NC3CCOCC3)c2C)cc1 (stereo not drawn) | 2.77
O=C(Cn1cccnc1=O)NC(Cc1cccs1)c1ccccn1 (stereo not drawn) | -2.03
O=c1oc(-c2ccc(F)cc2)nn1CN1CCCCC1 | -4.35
CCc1nnc2n1CCN(C(=O)c1cc3ccc(C)cc3[nH]1)C2 | -4.87
COc1cccc(S(=O)(=O)NC(=O)CCC2CCCC2)c1 | 0.428
Cc1[nH]nc2ncc(C(=O)N3CCN(CCC(C)C)CC3)cc12 | 0.977
Cc1occc1C(=O)N1CCCN(Cc2nccn2C)CC1 | -1.56
Cc1cc(C)n(CC2CN(c3ccc(C#N)cn3)CCO2)n1 (stereo not drawn) | -1.56
Cc1cccc(-c2nc(CNC3CCc4ncnn4C3)no2)c1 (stereo not drawn) | -2.09
CCC(=O)NCC(=O)NCC1CCN(c2cc(Cl)ccc2C)C1 (stereo not drawn) | -13.2
COC(=O)C(c1ccccc1)N(C)C(=O)c1ccnc(C)n1 (stereo not drawn) | 1.4
CC(C)(C)c1n[nH]c(C2CN(C(=O)Cn3ccccc3=O)CCO2)n1 (stereo not drawn) | -1.22
Cc1ccc(CN2CCc3onc(C(=O)N4CCCC4)c3C2)o1 | 6.28
COCC1COCCC12CCN(Cc1cccs1)CC2 (stereo not drawn) | 6.13
